# Experimental data: ChEMBL document CHEMBL1765004 (2011)
# Active and inactive are the calls of the source. No cut-off for these calls is given here.
# Legend:
# HCT-116 [1] = assay: Anticancer activity against human HCT116 cells; format: functional
# Outline: (§1)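 NCI-DTP 60 cell line screen; GI50 values supplied by NCI-DTP. HCT-116 GI50 for some entries determined instead by a separate group (Henry Ford Hospital). Compounds failing initial single-dose testing at 10 μM (<25% growth inhibition) were not taken to five-dose testing.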
# HCT-116 [2] = assay: Antimicrofilament activity in human HCT116 cells assessed as loss of microfilament at 0.01 uM by rhodamine-phalloidin staining; format: functional, cell-based
# HCT-116 [3] = assay: Antimicrofilament activity in human HCT116 cells assessed as loss of microfilament at 0.05 uM by rhodamine-phalloidin staining; format: functional, cell-based
# HCT-116 [4] = assay: Antimicrofilament activity in human HCT116 cells assessed as loss of microfilament at 0.1 uM by rhodamine-phalloidin staining; format: functional, cell-based
# HCT-116 [5] = assay: Antimicrofilament activity in human HCT116 cells assessed as additional loss of microfilament at 1 uM by rhodamine-phalloidin staining; format: functional, cell-based
# HCT-116 [6] = assay: Antimicrofilament activity in human HCT116 cells assessed as loss of microfilament network at 0.5 uM by rhodamine-phalloidin staining; format: functional, cell-based
# HCT-116 [7] = assay: Antimicrofilament activity in human HCT116 cells assessed as additional loss of microfilament at 5 uM by rhodamine-phalloidin staining; format: functional, cell-based
# HCT-116 [8] = assay: Antimicrofilament activity in human HCT116 cells assessed as complete loss of microfilament network at GI50 concentration by rhodamine-phalloidin staining; format: functional, cell-based
# NCI-H522 = assay: Anticancer activity against human NCI-H522 cells; format: functional; outline: as §1
# U-251 = assay: Anticancer activity against human U251 cells; format: functional; outline: as §1
# IGROV-1 = assay: Anticancer activity against human IGROV1 cells; format: functional; outline: as §1
# MDA-MB-231 = assay: Anticancer activity against human MDA-MB-231 cells; format: functional; outline: as §1
# LOX IMVI = assay: Anticancer activity against human LOXIMVI cells; format: functional; outline: as §1
# DU-145 = assay: Anticancer activity against human DU145 cells; format: functional; outline: as §1
# A498 = assay: Anticancer activity against human A498 cells; format: functional; outline: as §1
# HCT-116 [9] = assay: Antimicrofilament activity in human HCT116 cells assessed as loss of microfilament at 5 uM by rhodamine-phalloidin staining; format: functional, cell-based
# HCT-116 [10] = assay: Antimicrofilament activity in human HCT116 cells assessed as loss of microfilament at 1 uM by rhodamine-phalloidin staining; format: functional, cell-based
# HCT-116 [11] = assay: Antimicrofilament activity in human HCT116 cells assessed as complete loss of microfilament network at 0.5 uM to 5 uM by rhodamine-phalloidin staining
# HCT-116 [12] = assay: Antimicrofilament activity in human HCT116 cells assessed as additional loss of microfilament at 0.1 uM by rhodamine-phalloidin staining; format: functional, cell-based
# HCT-116 [13] = assay: Antimicrofilament activity in human HCT116 cells assessed as total loss of microfilament network at 5 uM by rhodamine-phalloidin staining; format: functional, cell-based
# HCT-116 [14] = assay: Antimicrofilament activity in human HCT116 cells assessed as total loss of microfilament network at 1 uM by rhodamine-phalloidin staining; format: functional, cell-based
# HCT-116 [15] = assay: Antimicrofilament activity in human HCT116 cells assessed as total loss of microfilament network at 0.5 uM by rhodamine-phalloidin staining; format: functional, cell-based
# HCT-116 [16] = assay: Anticancer activity against human HCT116 cells at 10 uM; format: functional
# PC-3 = assay: Growth inhibition against human PC3 cells assessed as disruption of actin cytoskeleton; format: functional
# LNCaP = assay: Growth inhibition against human LNCAP cells assessed as disruption of actin cytoskeleton; format: functional
# HCT-116 [17] = assay: Cytotoxicity against human HCT116 cells assessed as time required to kill 90% of tumor cells at 0.004 uM by clonogenic assay; format: functional
# Outline: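 Clonogenic assay: HCT-116 seeded at 200–20 000 cells per 60 mm dish in RPMI + 10% FBS. Drug was given at 1 mg/mL and 10-fold dilutions for 2 h or 24 h, then replaced with drug-free medium, or given continuously. After 7 days colonies were stained with methylene blue and those of ≥50 cells counted, normalized to untreated control. Repeats spanned 100–0.1% survival; endpoint was 90% kill.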
# [18] = Growth inhibition against human TSU-Pr1 cells assessed as disruption of actin cytoskeleton; format: functional
# HCT-116 [19] = assay: Antimicrofilament activity in human HCT116 cells assessed as additional loss of microfilament network at 0.5 uM by rhodamine-phalloidin staining; format: functional, cell-based
Compound,GI50 (HCT-116 [1]),Activity (HCT-116 [2]),Activity (HCT-116 [3]),Activity (HCT-116 [4]),Activity (HCT-116 [6]),GI50 (NCI-H522),GI50 (U-251),GI50 (IGROV-1),GI50 (MDA-MB-231),GI50 (LOX IMVI),GI50 (DU-145),GI50 (A498),also measured
COC(=O)C[C@@H](NC(=O)[C@@H](Cc1c(Br)[nH]c2ccccc12)N(C)C(=O)[C@H](C)NC(=O)[C@@H](C)C/C(C)=C/[C@H](C)C[C@H](C)O)c1ccc(O)cc1,270 nM,inactive,inactive,inactive,Active,–,–,–,–,–,–,–,Activity (HCT-116 [5]): Active; Activity (HCT-116 [7]): Active
CCOC(=O)C[C@@H](NC(=O)[C@@H](Cc1c(Br)[nH]c2ccccc12)N(C)C(=O)[C@H](C)NC(=O)[C@@H](C)C/C(C)=C/[C@H](C)C[C@H](C)O)c1ccc(O)cc1,280 nM,inactive,inactive,inactive,Active,40 nM,50 nM,170 nM,740 nM,160 nM,3720 nM,440 nM,Activity (HCT-116 [8]): Active; Activity (HCT-116 [5]): Active; Activity (HCT-116 [7]): Active
C/C(=C\[C@H](C)C[C@H](C)O)C[C@H](C)C(=O)N[C@@H](C)C(=O)N(C)[C@H](Cc1c(Br)[nH]c2ccccc12)C(N)=O,11100 nM,inactive,inactive,inactive,Active,–,–,–,22300 nM,–,–,–,Activity (HCT-116 [9]): inactive; Activity (HCT-116 [10]): inactive
C/C1=C\[C@H](C)C[C@H](C)OC(=O)C[C@H](c2ccc(O)c(O)c2)NC(=O)[C@@H](Cc2c(Br)[nH]c3ccccc23)N(C)C(=O)[C@H](C)NC(=O)[C@@H](C)C1,70 nM,inactive,Active,–,–,60 nM,40 nM,30 nM,90 nM,7 nM,80 nM,10 nM,Activity (HCT-116 [11]): Active; Activity (HCT-116 [12]): Active; Activity (HCT-116 [13]): Active; Activity (HCT-116 [14]): Active; Activity (HCT-116 [15]): Active
C/C1=C\[C@H](C)C[C@H](C)OC(=O)/C=C(/c2ccc(O)c(O)c2)NC(=O)[C@@H](Cc2c(Br)[nH]c3ccccc23)N(C)C(=O)[C@H](C)NC(=O)[C@@H](C)C1,3840 nM,inactive,inactive,inactive,Active,–,–,–,2320 nM,–,–,–,Activity (HCT-116 [9]): inactive; Activity (HCT-116 [10]): inactive
C/C(=C\[C@H](C)C[C@H](C)OC(=O)CC(=O)c1ccc(O)c(O)c1)C[C@H](C)C(=O)N[C@@H](C)C(=O)N(C)[C@H](Cc1c(Br)[nH]c2ccccc12)C(N)=O,inactive,inactive,inactive,inactive,–,–,–,–,inactive,–,–,–,Activity (HCT-116 [9]): inactive; Activity (HCT-116 [10]): inactive; inhibition at 10 µM (HCT-116 [16]): < 25%
C/C1=C\[C@H](C)C[C@H](C)OC(=O)C[C@H](c2ccc(O)cc2)NC(=O)[C@@H](Cc2c(Br)[nH]c3ccccc23)N(C)C(=O)[C@H](C)NC(=O)[C@@H](C)C1 [JASPAMIDE],40 nM,inactive,inactive,inactive,–,30 nM,70 nM,20 nM,10 nM,10 nM,30 nM,30 nM,GI50 (PC-3): 65000 nM; Activity (HCT-116 [11]): Active; GI50 (LNCaP): 41000 nM; Time (HCT-116 [17]): 7 days; GI50 [18]: 170000 nM; Activity (HCT-116 [13]): Active; Activity (HCT-116 [14]): Active; Activity (HCT-116 [15]): Active
C=C1C[C@H](C)C(=O)N[C@@H](C)C(=O)N(C)[C@H](Cc2c(Br)[nH]c3ccccc23)C(=O)N[C@@H](c2ccc(O)cc2)CC(=O)O[C@@H](C)C[C@@H](C)C1=O [JASPLAKINOLIDE B],140 nM,inactive,inactive,Active,–,–,–,–,40 nM,–,–,–,Activity (HCT-116 [8]): Active; Activity (HCT-116 [5]): Active; Activity (HCT-116 [19]): Active; Activity (HCT-116 [7]): Active
CC[C@@H]1NC(=O)[C@@H](C)C/C(C)=C/[C@H](C)C[C@H](C)OC(=O)C[C@H](c2ccc(O)cc2)NC(=O)[C@@H](Cc2c(Br)[nH]c3ccccc23)N(C)C1=O [JASPLAKINOLIDE D],20 nM,–,–,–,–,30 nM,10 nM,8 nM,20 nM,3 nM,20 nM,2 nM,–
C/C1=C\[C@H](C)C[C@H](C)OC(=O)C[C@H](c2ccc(O)cc2)NC(=O)[C@@H](Cc2c(Br)[nH]c3ccccc23)N(C)C(=O)[C@H](C)NC(=O)CC1 [JASPLAKINOLIDE F],110 nM,–,–,–,–,610 nM,50 nM,20 nM,260 nM,30 nM,290 nM,210 nM,–
C/C1=C\[C@H](C)C[C@H](C)OC(=O)C[C@H](c2ccc(O)cc2)NC(=O)[C@@H](Cc2c(Br)[nH]c3ccccc23)NC(=O)[C@H](C)NC(=O)[C@@H](C)C1 [JASPLAKINOLIDE M],130 nM,–,–,–,–,200 nM,60 nM,30 nM,210 nM,20 nM,250 nM,170 nM,–
C/C1=C\[C@H](C)C[C@H](C)OC(=O)C[C@H](c2ccc(O)cc2)NC(=O)[C@@H](Cc2c[nH]c3ccccc23)N(C)C(=O)[C@H](C)NC(=O)[C@@H](C)C1 [JASPLAKINOLIDE Q],50 nM,–,–,–,–,160 nM,30 nM,10 nM,70 nM,20 nM,100 nM,80 nM,–
C/C1=C\[C@H](C)C[C@H](C)OC(=O)C[C@H](c2ccc(O)cc2)NC(=O)[C@@H](Cc2c(Br)[nH]c3cc(Br)ccc23)N(C)C(=O)[C@H](C)NC(=O)[C@@H](C)C1 [JASPLAKINOLIDE R1],60 nM,inactive,inactive,inactive,–,3 nM,30 nM,30 nM,90 nM,40 nM,310 nM,40 nM,Activity (HCT-116 [11]): Active; Activity (HCT-116 [13]): Active; Activity (HCT-116 [14]): Active; Activity (HCT-116 [15]): Active
C/C(=C\[C@H](C)C[C@H](C)O)C[C@H](C)C(=O)N[C@@H](C)C(=O)N(C)[C@H](Cc1c(Br)[nH]c2ccccc12)C(=O)N[C@H](CC(=O)O)c1ccc(O)cc1 [JASPLAKINOLIDE Z1],13700 nM,inactive,inactive,inactive,Active,120 nM,600 nM,1760 nM,2500 nM,280 nM,18800 nM,–,Activity (HCT-116 [9]): inactive; Activity (HCT-116 [10]): inactive
